Laboratory results as given in ChEMBL document CHEMBL1126766 (J Med Chem, 1993).

How the values were obtained:
Format in all cases: functional
Vanilloid receptor [1] = target: T1, Vanilloid receptor (Rattus norvegicus, UniProt Q9ERZ8+Q9WUD2+O35433); experiment: In vitro effective concentration for [Ca2+] uptake into dorsal root ganglia neurones in culture
Cavia porcellus = species: Cavia porcellus; experiment: Effective concentration for guinea pig ileum contraction in an in vitro assay
Mus musculus = species: Mus musculus; experiment: Effective analgesic dose in mouse tail-flick latency assay
Vanilloid receptor [2] = target: T1, Vanilloid receptor; experiment: In vitro effective concentration for Ca++ uptake into dorsal root ganglia neurones in culture
How it was run: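 Uptake of 45Ca2+ tracer into cultured dorsal root ganglion neurones, evoked by the applied agonist analogues. Potency is expressed as EC50 in μM, reported ± an error term. Full assay details are held in an earlier paper of the series.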

| SMILES | EC50 (Vanilloid receptor [1]) | EC50 (Vanilloid receptor [2]) | other results |
| --- | --- | --- | --- |
| COc1cc(CNC(=O)CCCCCN)ccc1O.O=C(O)C(F)(F)F | > 100 µM | – | – |
| COc1cc(CNC(=O)/C=C/c2ccc(N(C)C)cc2)ccc1O | 4.39 µM | – | – |
| COc1cc(CNC(=O)/C=C/c2ccc(Cl)cc2Cl)ccc1O | 0.62 µM | – | – |
| CCCCCC/N=C(\S)NCc1ccc(O)c(OC)c1 | 0.18 µM | – | EC50 (Cavia porcellus): 0.18 µM; ED50 (Mus musculus): 12.5 µmol/kg |
| COc1cc(CNC(=O)C#Cc2ccc(Cl)cc2)ccc1O | 4.1 µM | – | – |
| COc1cc(C/N=C(/N)S)ccc1O | > 100 µM | – | – |
| CCCCCCCCCC/N=C(\S)NCc1ccc(O)c(OC)c1 | – | 0.11 µM | – |
| COc1cc(CC(=O)NCCc2ccc(Cl)cc2)ccc1O | 0.66 µM | – | – |
| CCCC/N=C(\S)NCc1ccc(O)c(OC)c1 | 9.48 µM | – | EC50 (Cavia porcellus): 3.4 µM; ED50 (Mus musculus): > 50 µmol/kg |
| CCCCCCCC/N=C(\S)NCc1ccc(O)c(OC)c1 | – | – | EC50 (Cavia porcellus): 0.06 µM; EC50 (Vanilloid receptor [2]; read-out: EC50): 0.06 µM; ED50 (Mus musculus): 3.2 µmol/kg |
| COc1cc(C/N=C(\S)NC(c2ccccc2)(c2ccccc2)c2ccccc2)ccc1O | – | > 100 µM | – |
| CCCCCCCC/C=C/CCCCCCC/N=C(\S)NCc1ccc(O)c(OC)c1 | – | > 100 µM | – |
| COCCOCC(=O)NCc1ccc(O)c(OC)c1 | > 100 µM | – | – |
| COc1cc(CNC(=O)/C=C/c2ccc(NC=O)cc2)ccc1O | 1000 µM | – | – |
| COCCOCCOCC(=O)NCc1ccc(O)c(OC)c1 | > 100 µM | – | – |
| COc1cc(CNC(=O)CBr)ccc1O | – | > 100 µM | – |
| COc1cc(C/N=C(\S)NC(c2ccccc2)c2ccccc2)ccc1O | 0.27 µM | – | – |
| COc1cc(C/N=C(\S)NC2[C@H]3C[C@@H]4C[C@@H](C[C@H]2C4)C3)ccc1O (stereo partly drawn) | 1.08 µM | – | – |
| COc1cc(CNC(=O)/C=C/c2ccccc2)ccc1O | 11.8 µM | – | – |
| CCCCCCCCCCCCCCCCCC/N=C(\S)NCc1ccc(O)c(OC)c1 | – | 8.1 µM | – |
| COc1cc(CNC(=O)/C=C/c2ccc(I)cc2)ccc1O | 0.35 µM | – | – |
| COc1cc(CNC(=O)/C=C\c2ccc(Cl)cc2)ccc1O | 50.1 µM | – | – |
| COc1cc(CNC(=O)CCCCCNC(=O)OC(C)(C)C)ccc1O | 79.8 µM | – | – |
| CCCCCCCCCCCCCCCCCC(=O)NCc1ccc(O)c(OC)c1 | – | > 100 µM | – |

| SMILES | EC50 (Vanilloid receptor [1]) | EC50 (Vanilloid receptor [2]) | other results |
| --- | --- | --- | --- |
| CCCCCCCCCCCC/N=C(\S)NCc1ccc(O)c(OC)c1 | – | 0.16 µM | – |
| COc1cc(CNC(=O)CCc2ccccc2)ccc1O | 45.26 µM | – | – |
| COc1cc(CNC(=O)/C=C/c2ccc(-c3ccccc3)cc2)ccc1O | 0.24 µM | – | – |
| COc1cc(CNC(=O)CCc2ccc([N+](=O)[O-])cc2)ccc1O | 21 µM | – | – |
| COc1cc(CNC(=O)/C=C/c2ccc(C#N)cc2)ccc1O | 26.5 µM | – | – |
| COc1cc(CNC(=O)CCc2ccc(N=[N+]=[N-])cc2)ccc1O | – | 4.2 µM | – |
| COCCOCCOCC(=O)NCCCCCCCCCCC(=O)NCc1ccc(O)c(OC)c1 | – | > 100 µM | – |
| COc1cc(CNC(=O)/C=C/c2ccc([N+](=O)[O-])cc2)ccc1O | – | 4.58 µM | – |
| CCCCC/N=C(\S)NCc1ccc(O)c(OC)c1 | 1.96 µM | – | EC50 (Cavia porcellus): 1.8 µM; ED50 (Mus musculus): > 50 µmol/kg |
| COc1cc(CNC(=O)/C=C/c2ccc(Cl)cc2)ccc1O | 1.24 µM | – | – |
| CCCCCCC/N=C(\S)NCc1ccc(O)c(OC)c1 | – | 0.29 µM | EC50 (Cavia porcellus): 0.1 µM; ED50 (Mus musculus): 15 µmol/kg |
| COc1cc(CNC(=O)/C=C/c2cccc(Cl)c2)ccc1O | 2.58 µM | – | – |
| CCCCCCCCCCCCCCCC/N=C(\S)NCc1ccc(O)c(OC)c1 | – | > 100 µM | – |
| COc1cc(CNC(=O)CCl)ccc1O | – | > 100 µM | – |
| COc1cc(CNC(=O)CCc2ccc(O)cc2)ccc1O | > 100 µM | – | – |
| CCCCCCCC/C=C/CCCCCCCC(=O)NCc1ccc(O)c(OC)c1 | – | 0.36 µM | – |
| CCCCCCCCC/N=C(\S)NCc1ccc(O)c(OC)c1 | – | 0.1 µM | – |
| COc1cc(CNC(=O)CCCCCCCCCCC(=O)O)ccc1O | – | > 100 µM | – |
| COc1cc(CNC(=O)Cc2ccc(Cl)cc2)ccc1O | 7.77 µM | – | – |
| COc1cc(CNC(=O)CCc2ccc(Cl)cc2)ccc1O | 3.09 µM | – | – |
| COc1cc(CNC(=O)CCCC/C=C/C(C)C)ccc1O [CAPSAICIN] | – | – | ED50 (Mus musculus): 15 µmol/kg |
| COc1cc(CNC(=O)CCCCCCC(C)C)ccc1O [DIHYDROCAPSAICIN] | 0.19 µM | – | – |
| CCCCCCCCC(=O)NCc1ccc(O)c(OC)c1 [NONIVAMIDE] | – | – | EC50 (Vanilloid receptor [2]; read-out: EC50): 0.55 µM |
| CCCCCCCC/C=C\CCCCCCCC(=O)NCc1ccc(O)c(OC)c1 [OLVANIL] | – | 0.17 µM | – |
